Screening data from PubChem.
Hits are enriched below; roughly 2.2% of the tested compounds scored in any of these assays.
Ins promoter up: MIN6 insulin promoter up-regulation. MIN6 insulin promoter-GFP reporter, high-content imaging; active compounds read high. z-score at 5 µM. 0.3% of 190,000 active. AID 1625;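 active = z-score above 3 at 5 µM with at least 500 cells counted in the well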
RBBP9 inhibitor: blocks human serine hydrolase RBBP9. recombinant RBBP9, FP-Rh probe fluorescence polarization. 0.2% of 220,000 active. inhibition, % at 7.94 µM. O75884;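 active = inhibition above the campaign mean of all tested compounds plus 3 SD, cut at about 14% in these data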;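 also: plate controls were DMSO wells with RBBP9 for no effect and wells lacking RBBP9 protein for full effect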
Target sequence (O75884 whole entry, looked up): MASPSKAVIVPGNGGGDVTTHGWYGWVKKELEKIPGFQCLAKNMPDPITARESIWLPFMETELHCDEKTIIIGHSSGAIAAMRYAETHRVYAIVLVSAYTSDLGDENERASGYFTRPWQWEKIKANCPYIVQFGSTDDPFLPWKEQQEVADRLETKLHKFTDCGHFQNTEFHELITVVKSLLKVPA
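System: RBBP9 protein / Quantity: 2.5 µM RBBP9 dispensing solution, before mixing / Also added: Serine-hydrolase probe FP-Rh, 375 nM pre-mixing / Dosing: 7.94 µM single dose, 0.794% DMSO / Timing: enzyme-compound preincubation 30 min, then probe labeling 45 min, 25 °C / Signal: FP readout at 525/598 nm / Controls: DMSO-treated enzyme wells and wells lacking RBBP9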
INS promoter inh: TRM-6 insulin promoter activity inhibition; TRM-6 cells (human fetal islet line), insulin promoter-eGFP reporter, imaging; reporter expression induced with tamoxifen; inhibition, % at 2 µM; 0.9% of 130,000 active; AID 1273;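 active = inhibition above the mean plus 3 SD, with well images judged a real hit on visual review, cut at about 60% in these data, passing the limit was not always enough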
Mdm2 ligase inh: blocks human Mdm2 ubiquitin ligase activity. cell-based MDM2 ubiquitination luciferase reporter, 2 h; 0 = plate control, 100 = twice control, blank-subtracted. signal enhancement, % at 5 µM. 0.11% of 210,000 active;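 active = signal enhancement of 30% or more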;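 also: luminescence tracks abundance of the self-degrading MDM2-luciferase fusion protein; higher signal means inhibition of MDM2 E3 ligase activity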
Target sequence (Q00987 whole entry, looked up, the tested form may be a part): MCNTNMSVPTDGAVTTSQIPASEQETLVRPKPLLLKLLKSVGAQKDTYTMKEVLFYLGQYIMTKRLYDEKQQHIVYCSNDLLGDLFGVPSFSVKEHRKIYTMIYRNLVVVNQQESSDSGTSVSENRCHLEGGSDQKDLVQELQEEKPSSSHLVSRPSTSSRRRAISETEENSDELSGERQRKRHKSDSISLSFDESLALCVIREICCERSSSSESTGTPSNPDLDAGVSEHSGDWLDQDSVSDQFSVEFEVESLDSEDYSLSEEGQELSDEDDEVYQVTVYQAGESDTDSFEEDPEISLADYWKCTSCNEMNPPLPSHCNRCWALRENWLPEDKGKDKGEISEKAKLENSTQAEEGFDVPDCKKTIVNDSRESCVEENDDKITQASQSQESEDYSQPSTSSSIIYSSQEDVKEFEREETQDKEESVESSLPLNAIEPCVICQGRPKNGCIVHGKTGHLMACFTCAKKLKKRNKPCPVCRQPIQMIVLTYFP
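system = mammalian cells stably expressing self-ubiquitinating, self-degrading MDM2 E3–luciferase fusion | quantity = 2000 cells per well seeded | incubation = 4 h cell settling then 2 h compound exposure, 37 °C | signal = SteadyLite luminescence, 15 min reagent step | benchmarks = plate control and blank wells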
Wee1 stabilizer: blocks degradation of human Wee1 kinase; HeLa Luc-Wee1K328M stability, luciferase luminescence; 100% = proteasome inhibitor MG132 effect; 1.2% of 220,000 active; reporter increase, % at 5 µM; P30291;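 active = activation above the mean of all tested compounds plus 3 SD, set per screening run, cut at about 8.8% in these data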;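 also: cells exposed to compound for 20 h before luminescence read; 0% = DMSO alone and 100% = MG132 at 30 µM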
Hsp70 activator: Hsp70 transcriptional activation, primary screen; HeLa Hsp70 promoter luciferase reporter, luminescence; scaled: vehicle 0, proteasome-inhibitor control 100%; activation, % at 10 µM; 0.04% of 200,000 active; AID 1203;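 active = activation above the mean across all tested compounds plus 3 SD, cutoff set per campaign, cut at about 5.5% in these data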;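 also: 100% = MG132 at 30 µM as the positive control and 0% = DMSO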
Wee1 degr conf: human Wee1 degradation inhibition, confirmation; 4% of 1,100 active; shares compounds with Wee1 stabilizer; activation, % at 5 µM; AID 1410; HeLa Luc-Wee1K328M degradation, luminescence; vehicle 0%, proteasome-blocked wells 100%; in the data active = activation above about 8.9%
Numbers without * were called inactive; nt = not tested or not shown.

SMILES	Ins promoter up	RBBP9 inhibitor	INS promoter inh	Mdm2 ligase inh	Wee1 stabilizer	Hsp70 activator	Wee1 degr conf
CSc1ccc(S(=O)(=O)N(CC(=O)NN=C2CCN(C)CC2)c2ccc(C)cc2)cc1	0.73	-4	36	-19	-2	0	nt
Cc1ccc(C2=Nc3ccccc3N=C(c3ccc([N+](=O)[O-])cc3)C2)c(O)c1	nt	2	nt	-9	0	0	nt
CC1CCCN(CC(O)COC(c2ccccc2)c2ccccc2)C1 (stereo not given)	-0.49	-6	-56	-4	12*	-1	-1
Cc1ccc(NC(=O)c2cc3c(s2)CCCC3)cc1	0.28	-12	nt	-7	16*	0	2
COc1ccc(CC(=O)O/N=C(\N)c2ccccn2)cc1	1.9	-1	nt	-9	16*	nt	4
COC(=O)c1cc(NC(=O)c2cccc(C(F)(F)F)c2)c(=O)oc1C	1.7	-10	nt	-5	4	0	nt
Cc1cc(-c2nnc(CCC(=O)N3CCN(Cc4cccc(F)c4)CC3)o2)c(C)o1	nt	5	nt	-4	2	0	nt
Brc1cc2c(cc1Br)OCCOCCOCCOCCO2	-0.04	-4	-27	-10	19*	0	2
C/C(=N\NC(=O)c1ccccc1)c1ccc(N2CCCCC2)cc1	-0.27	-9	nt	0	5	0	nt
CNS(=O)(=O)c1cccc(C(=O)OCC(=O)Nc2cc(F)ccc2F)c1	0.72	-5	24	-9	-1	0	nt
C=CCN1C(=O)N(c2ccc(F)cc2)C(=O)C1CC(=O)Nc1ccc(Cl)cc1 (stereo not given)	-1.3	-9	nt	-9	1	nt	nt
COCCN(C(=O)C1CCC1)c1nnc(-c2cccnc2)s1	1	6	nt	-7	0	0	nt
CC(=O)Nc1ccc2nc3ccccc3nc2c1	0.36	0	nt	-5	24*	nt	-1
C#Cc1ccc([C@@H]2C=C(C(=O)N3CCN(Cc4ccccc4)CC3)O[C@H](OCCCCO)C2)cc1	nt	-9	nt	nt	-2	0	nt
COc1cc2nc(Cl)nc(N3CCOCC3)c2cc1OC	nt	-2	nt	-9	-2	0	nt
CCN1CCc2nc(NC(=O)C(c3ccccc3)c3ccccc3)sc2C1	nt	2	7	-8	11*	0	0
COc1cc(OC)nc(Oc2ccccc2C(=O)Oc2cccc(C)c2)n1	nt	-2	-30	4	-1	0	nt
CC(=O)Nc1ccc(NC(=O)c2ccc(NS(=O)(=O)c3cc(C(C)(C)C)ccc3C)cc2)cc1	-0.29	4	nt	nt	0	0	nt
O=C(NCCN1CCOCC1)c1ccncc1	0.01	-3	nt	-16	12*	0	5
Cc1nc(Nc2ccccc2Cl)sc1C(=O)Nc1ccccc1	-0.16	-10	nt	-9	17*	0	2
CCn1c(COc2ccccc2)nc2ccccc21	nt	-2	67	3	-3	1	nt
COc1ccc(-c2cc(=NC(CC(C)C)C(=O)O)c3cc(C)ccc3o2)cc1 (stereo not given)	-0.18	-9	3	3	12*	0	-1
CCOC(=O)C(C)(C)Sc1nc2c(cnn2-c2ccc(Cl)cc2)c(=O)[nH]1	2.1	-8	nt	-11	2	0	nt
COc1ccccc1N(C)S(=O)(=O)c1ccc(Cl)c(C(=O)NC2=NCCS2)c1	-0.08	4	-80	0	12*	0	2
Cc1cc(O)c(-c2cc(C(=O)Nc3cccnc3)[nH]n2)cc1C	0.08	-8	nt	-14	18*	nt	4
SMILES	Ins promoter up	RBBP9 inhibitor	INS promoter inh	Mdm2 ligase inh	Wee1 stabilizer	Hsp70 activator	Wee1 degr conf
Cc1ccccc1OS(=O)(=O)c1cn(C)c(=O)n(C)c1=O	0.41	5	nt	-4	2	0	nt
O=C(Nc1ccsc1C(=O)NC1CCCCC1)c1ccc(F)cc1	nt	-2	-25	-5	0	0	nt
C/C(=N\NC(=O)c1ccc(NS(=O)(=O)c2cccs2)cc1)c1ccc(C(C)(C)C)cc1	0.5	-9	nt	-7	-2	0	nt
O=C(Nc1ccc2c(c1)OCO2)c1cc(C2CC2)on1	2.1	5	nt	-17	2	0	nt
O=C(O)COc1ccccc1/C=N/NC(=O)CN1CCN(Cc2ccc(Cl)cc2)CC1	0.01	1	nt	-73	25*	nt	2
COc1ccc(NC(=O)C2CCC(C)(C(=O)O)C2(C)C)cc1 (stereo not given)	-0.13	-4	-21	2	-1	0	nt
Nc1cccc(C2=Nc3cccc4cccc(c34)N2)c1	0.05	-5	nt	-16	12*	0	1
CNC(=O)C(=O)NCCc1ccc(Cl)cc1	0.23	3	-22	-9	20*	0	0
N#C/C(=C\c1cn[nH]c1-c1ccccc1Br)C(=O)O	0.41	-1	12	14	13*	0	-1
O=C(CN1CCOCC1)N/N=C/C=C/c1ccccc1	-0.32	1	0	-7	23*	0	0
CC(=O)Nc1ccc2nc(-c3cccs3)[nH]c2c1	0.61	-6	0	6	16*	0	-1
O=C(Nc1cccs1)Nc1ccc(Br)cc1F	0.91	-6	70*	-2	14*	0	-2
COc1ccccc1NC(=O)N(CCCN1CCOCC1)Cc1cc2cc3c(cc2[nH]c1=O)OCO3	-1.7	nt	nt	nt	nt	nt	nt
COc1cccc(CNC(=O)C2=C(C)C(=O)OC23CCC(C)CC3)c1 (stereo not given)	0.31	3	0	5	1	0	nt
CCOC(=O)C1=C(C)NC(=S)N(C(C)=O)C1c1ccc(Cl)cc1 (stereo not given)	nt	-13	-14	-11	1	0	nt
CCn1c(=O)c(C(=O)CN2CCN(S(=O)(=O)c3cc(C)ccc3C)CC2)c(N)n(Cc2ccccc2)c1=O	-0.45	-8	-37	12	3	0	nt
CCOC(=O)C1=C(c2ccccc2)O/C(=C(/C#N)C(F)(F)F)S1	-0.89	2	-14	68*	24*	1	87*
Cc1c(C(=O)NCCCN2CCOCC2)oc2c1C1(CCC2)SCCS1	-0.23	-6	-24	1	-1	0	nt
CC(C)CCN(CCC(C)C)C(CO)(CO)CO	nt	9	nt	nt	8	0	nt
COc1cc(C(C)=O)ccc1OC(=O)c1cc2cccc(OC)c2oc1=O	-1.7	-1	43	-6	53*	-1	3
O=C(N/N=C/c1cccs1)/C(=C/c1ccccc1)NC(=O)c1ccccc1	0.33	-1	64	nt	12*	0	-2
O=C1NC(=O)c2cc(NC(=O)C3CCCO3)ccc21 (stereo not given)	-0.18	-7	-362	-4	16*	0	2
